Test results from the RNAGym collection of RNA variant scans (doi:10.1126/science.aae0568).
Variants at the floor of the assay were thinned out.

B1: tRNA (parent)
chain: GUUCCGUUGGCGUAAUGGUAACGCGUCUCCCUCCUAAGGAGAAGACUGCGGGUUCGAGUCCCGUACGGAACG

Variants of: B1
Experiment: yeast fitness relative to wild type (ratio to wild type); higher = fitter; tRNA-Arg(CCU), competitive growth, 37 C, YPD
Procedure, shortened: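 A pool of Saccharomyces cerevisiae strains, each with a tRNA-Arg(CCU) gene variant at the native genomic locus, was competed in YPD at 37°C for 24 hours across six parallel replicates. The variants had been chemically synthesised at a 3% per-site mutation rate over 69 sites, and gene amplicons before and after competition were read by 100-nucleotide paired-end sequencing. Darwinian fitness relative to wild type rested on changes in genotype frequencies. Genotypes required ≥ 100 starting reads, and estimates < 0.5 were set to 0.5.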

Variant | yeast fitness
U2G C5U A21C G48A G50C | ≤ 0.5
U2G C5U C34G C62U | ≤ 0.5
U2G C11A C30A A57U | ≤ 0.5
U2G C11G A20G C24U C31G | 0.615
U2G C11G A20U C24G A42G | ≤ 0.5
U2G C11G A20U C24G C55A C61U | ≤ 0.5
U2G C11G A36C C61G G63A | ≤ 0.5
U2G C11G C46G G51C U53A | ≤ 0.5
U2G C11G G12C C49U | ≤ 0.5
U2G C11G G38C G44A | ≤ 0.5
U2G C11U A40G G50C | ≤ 0.5
U2G C11U A40U C49A | 0.523
U2G C11U A45C U53G | 0.583
U2G C11U C30U C55A A65C | ≤ 0.5
U2G C11U G23A | ≤ 0.5
U2G C11U G23A C46U U54A | ≤ 0.5
U2G C11U G52C C55G A70G | ≤ 0.5
U2G C22A G56A U59G | ≤ 0.5
U2G C22U C24G A69C | 0.579
U2G C22U U32C | ≤ 0.5
U2G C24A | 0.82
U2G C24A A45G | 0.586
U2G C24A A45G C61G C62U | ≤ 0.5
U2G C24A C31G A45U | ≤ 0.5

Variant | yeast fitness
U2G C24A C46A A70C | 1.01
U2G C24G | 0.769
U2G C24G C29G C31G | 0.515
U2G C24G G52C C66U | 0.807
U2G C24U A69U | 0.681
U2G C24U C29G C61G | 0.635
U2G C27A C34G A65G | ≤ 0.5
U2G C27G | 0.546
U2G C27G G63A A65C G68C | 0.632
U2G C27G G67C | ≤ 0.5
U2G C27G G67U | ≤ 0.5
U2G C27U | 0.878
U2G C27U A36G C62A | ≤ 0.5
U2G C27U C46U G58A | 0.662
U2G C27U C46U G68C | 0.763
U2G C29A A40U | ≤ 0.5
U2G C29G A43C | 0.548
U2G C29G C33G | ≤ 0.5
U2G C29G G44C C49G A57U | ≤ 0.5
U2G C29G U47C | 0.557
U2G C29U G44C U54A | 0.554
U2G C30A C46U G52C | ≤ 0.5
U2G C30G | 0.679
U2G C30G C62G | 0.591

Variant | yeast fitness
U2G C30U G58C G63C | 0.618
U2G C31A G56U G67A A70C | ≤ 0.5
U2G C31G A57U C60A | ≤ 0.5
U2G C31G G39C C60A | ≤ 0.5
U2G C31U G50A C60U | ≤ 0.5
U2G C31U U54G | ≤ 0.5
U2G C31U U64G A65U | ≤ 0.5
U2G C33A C49G | ≤ 0.5
U2G C33G A45G A70U | ≤ 0.5
U2G C33G C61A | ≤ 0.5
U2G C33G C62U A65U | ≤ 0.5
U2G C33U A65C | ≤ 0.5
U2G C33U C34G G48C G67C | ≤ 0.5
U2G C33U G58C A70U | 0.581
U2G C34G | 0.655
U2G C34G G39C | ≤ 0.5
U2G C34G G39C G41C G67C | ≤ 0.5
U2G C34U | 0.616
U2G C34U A36C | ≤ 0.5
U2G C34U A69U | 0.543
U2G C34U U35C | ≤ 0.5
U2G C46A C66U | 0.584
U2G C46A G56C | ≤ 0.5
U2G C46A G68C | ≤ 0.5

Variant | yeast fitness
U2G C46G | 0.864
U2G C46G G52A | ≤ 0.5
U2G C46U | 1.01
U2G C49U | 0.957
U2G C49U C62U | 0.565
U2G C49U C66U | 0.606
U2G C55G | 0.532
U2G C60U | 0.782
U2G C61U A70G | 0.795
U2G C62G | 0.632
U2G C62G A69C | ≤ 0.5
U2G C62G C66U | ≤ 0.5
U2G C66U | 0.858
U2G G6A | 0.634
U2G G6A C27G U54C C62U | ≤ 0.5
U2G G6A C27U A36U C60G | 0.526
U2G G6A C27U G39C | ≤ 0.5
U2G G6A C31G C33U U59G C66U G68A | ≤ 0.5
U2G G6A G23A C29G C55A | 0.508
U2G G6A G25A A37U A40C | ≤ 0.5
U2G G9A | 1.01
U2G G9A A36G A57G C60U | 0.672
U2G G9A A69U | 0.577
U2G G9C A14C C27U G58A | ≤ 0.5

Variant | yeast fitness
U2G G9C A15G | ≤ 0.5
U2G G9C A20G A42C C46G C49U | 0.602
U2G G9C A20G A42C C46G C49U C66U A69C | ≤ 0.5
U2G G9C A20G A42C C46G C49U G63A A69C | ≤ 0.5
U2G G9C A20G G25A A42C C46G C49U A69C | ≤ 0.5
U2G G9C A65C | 0.548
U2G G9C A65C G68A | ≤ 0.5
U2G G9C G12A A42C C46A G68C | ≤ 0.5
U2G G10A A69C | ≤ 0.5
U2G G10C | 0.527
U2G G10C A40G A57G | ≤ 0.5
U2G G12A U13A G25C U28A C33A G63C U64C | ≤ 0.5
U2G G12A U13A G25C U28A C33A G63C U64C C66U | ≤ 0.5
U2G G12A U35C | ≤ 0.5
U2G G12C | 0.757
U2G G12C C49U | ≤ 0.5
U2G G12C C49U C66U | ≤ 0.5
U2G G12U A43U | 0.631
U2G G17A C24U A36U A37U | 0.585
U2G G18A C29G C31G | ≤ 0.5
U2G G18A C29G C31G G52A | ≤ 0.5
U2G G18C G23U C27U U64A | ≤ 0.5
U2G G18C G23U U64A | 0.606
U2G G18C U26A C33U C46U A57C | ≤ 0.5

Variant | yeast fitness
U2G G25A | 0.986
U2G G25A U53A | ≤ 0.5
U2G G25A U53A G63A | 0.563
U2G G25C U28G A42C C61U | ≤ 0.5
U2G G38C | 0.606
U2G G44C C55G | ≤ 0.5
U2G G44C G58C | 0.647
U2G G48A G58A | 0.614
U2G G48A G58C A65U G67C | ≤ 0.5
U2G G48C C66U | 0.519
U2G G48C G52C C62G C66U | ≤ 0.5
U2G G50C U59A | 0.547
U2G G51A G58C | 0.562
U2G G51C | 0.543
U2G G52A | 0.774
U2G G52A G56A | 0.81
U2G G52C C61G | ≤ 0.5
U2G G56A | 0.896
U2G G63A | 0.876
U2G G68C | 0.705
U2G U3A | 0.736
U2G U3A C5U U7C U8C A20C U35C A37U A57C | ≤ 0.5
U2G U3C A20G C33U G39A | ≤ 0.5
U2G U3C A21C | ≤ 0.5

Variant | yeast fitness
U2G U3C C55U C61A | ≤ 0.5
U2G U3C G10C A69C | ≤ 0.5
U2G U7C A69U | ≤ 0.5
U2G U7C C29G C60A | ≤ 0.5
U2G U7C C55U C62G C66A | ≤ 0.5
U2G U7G U16C C34U G50A U54C A65U | ≤ 0.5
U2G U7G U16C C34U U54C A65U | ≤ 0.5
U2G U7G U26A C49U A65U | ≤ 0.5
U2G U8A G23A U26G A43G | 0.576
U2G U8C C22U C24G U32C A37G A69G A70G | ≤ 0.5
U2G U8C C27U C46U | 0.789
U2G U13A C22U | 0.579
U2G U13A C22U C61U C66U | ≤ 0.5
U2G U13A C60U | 0.816
U2G U13C A21G U35A C55U A70G | ≤ 0.5
U2G U13G C49U G56A A70G | ≤ 0.5
U2G U16A | 1.15
U2G U16C | 0.969
U2G U16G C27A A36C A70C | ≤ 0.5
U2G U19A A21G A65U G67C | 0.543
U2G U19A A21G C31U A65U G67C | ≤ 0.5
U2G U19G | 1.24
U2G U19G A70C | 0.685
